Test results taken from ChEMBL document CHEMBL4373718, “Germacrane Sesquiterpenoids as a New Type of Anticardiac Fibrosis Agent Targeting Transforming Growth Factor β Type I Receptor” (J Med Chem, 2019).
Activity calls are given as the source filed them. The calls are words filed in the database; no cut-off is given here.

Assays:
[1] = target: T1, TGF-beta receptor type-1 (Rattus norvegicus) (UniProt P80204); test: Inhibition of TGFbeta1 receptor in TGFbeta1-stimulated Sprague-Dawley rat cardiac fibroblasts assessed as reduction in fibronectin expression at 50 uM measured after 12 hrs by Western blot analysis
T1 sequence (whole entry): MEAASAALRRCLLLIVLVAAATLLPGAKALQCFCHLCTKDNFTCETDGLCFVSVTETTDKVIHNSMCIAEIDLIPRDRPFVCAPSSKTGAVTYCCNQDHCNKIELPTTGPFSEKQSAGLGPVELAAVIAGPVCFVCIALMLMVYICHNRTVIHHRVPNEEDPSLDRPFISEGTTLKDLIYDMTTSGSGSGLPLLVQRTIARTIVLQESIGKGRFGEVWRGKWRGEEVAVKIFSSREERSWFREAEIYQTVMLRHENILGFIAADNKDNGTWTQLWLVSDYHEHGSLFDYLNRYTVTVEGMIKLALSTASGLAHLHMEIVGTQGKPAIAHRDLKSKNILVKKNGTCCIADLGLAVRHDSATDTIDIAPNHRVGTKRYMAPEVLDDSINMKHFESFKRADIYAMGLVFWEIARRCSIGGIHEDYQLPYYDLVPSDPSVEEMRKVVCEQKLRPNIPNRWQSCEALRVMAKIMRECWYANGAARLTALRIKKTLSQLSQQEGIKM
How it was run: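 Screen in primary rat cardiac fibroblasts: compounds at 50 µM or 10 µM given with 10 ng/mL TGFβ1 for 12 h. FN measured by Western blot with GAPDH loading control and densitometry. N=3 independent experiments.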

[2] = target: T1, TGF-beta receptor type-1 (Rattus norvegicus); test: Inhibition of TGFbeta1 receptor in TGFbeta1-stimulated Sprague-Dawley rat cardiac fibroblasts assessed as reduction in fibronectin expression at 10 uM measured after 12 hrs by Western blot analysis relative to control
How it was run: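 Primary rat cardiac fibroblasts (passages 2–4, 3×10^5 per well) treated with compound plus 10 ng/mL TGFβ1 for 12 h; tested at 2.5, 5 and 10 µM. Lysates run on 10% SDS-PAGE (30 µg protein), probed for FN, α-SMA and collagen I/III, and quantified by densitometry against GAPDH. N=3 independent experiments.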

[3] = target: T1, TGF-beta receptor type-1 (Rattus norvegicus); test: Inhibition of TGFbeta1 receptor in TGFbeta1-stimulated Sprague-Dawley rat cardiac fibroblasts assessed as reduction in fibronectin expression at 20 uM measured after 12 hrs by Western blot analysis
How it was run: (§1)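 Primary adult male SD rat cardiac fibroblasts were used at passages 2–4, seeded at 3×10^5 per well. Cells were co-treated with compound and 10 ng/mL TGFβ1 for 12 h. Lysates (30 µg protein) were run on 10% SDS-PAGE, Western blotted for FN, α-SMA, collagen I and III, normalised to GAPDH and quantified by densitometry; N = 3 independent experiments.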

[4] = target: T1, TGF-beta receptor type-1 (Rattus norvegicus); test: Inhibition of TGFbeta1 receptor in TGFbeta1-stimulated Sprague-Dawley rat cardiac fibroblasts assessed as reduction in alpha-SMA expression at 20 uM measured after 12 hrs by Western blot analysis; how it was run: as §1
[5] = target: T1, TGF-beta receptor type-1 (Rattus norvegicus); test: Inhibition of TGFbeta1 receptor in TGFbeta1-stimulated Sprague-Dawley rat cardiac fibroblasts assessed as reduction in collagen 1 expression at 20 uM measured after 12 hrs by Western blot analysis; how it was run: as §1
[6] = target: T1, TGF-beta receptor type-1 (Rattus norvegicus); test: Inhibition of TGFbeta1 receptor in TGFbeta1-stimulated Sprague-Dawley rat cardiac fibroblasts assessed as reduction in collagen 3 expression at 20 uM measured after 12 hrs by Western blot analysis; how it was run: as §1
Rattus norvegicus [7] = test: Antifibrotic activity in abdominal aortic constriction Sprague-Dawley rat model of cardiac fibrosis assessed as decrease in heart fibronectin level at 10 mg/kg, ip administered once daily for 4 weeks measured post-last dose by immunohistochemical analysis; assay type: functional, organism-based
How it was run: (§2)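 Male SD rats (200–250 g, n = 8/group) had the suprarenal abdominal aorta tied with 4-0 silk around a 21-G probe, which was then removed; sham rats had surgery without constriction. Dosing was ip daily for 4 weeks in saline with 0.5% DMSO and 5% Kolliphor HS 15. Ventricle slices were formalin-fixed, paraffin-embedded and cut into 4 µm sections. FN and α-SMA were read by immunohistochemistry and collagen by Masson's trichrome.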

Rattus norvegicus [8] = test: Antifibrotic activity in abdominal aortic constriction Sprague-Dawley rat model of cardiac fibrosis assessed as decrease in heart collagen level at 10 mg/kg, ip administered once daily for 4 weeks measured post-last dose by Masson's trichrome staining-based histological analysis; assay type: functional, organism-based; how it was run: as §2
Rattus norvegicus [9] = test: Antifibrotic activity in abdominal aortic constriction Sprague-Dawley rat model of cardiac fibrosis assessed as decrease in heart alpha-SMA level at 10 mg/kg, ip administered once daily for 4 weeks measured post-last dose by immunohistochemical analysis; assay type: functional, organism-based; how it was run: as §2
Rattus norvegicus [10] = test: Antifibrotic activity in abdominal aortic constriction Sprague-Dawley rat model of cardiac fibrosis assessed as diastolic left ventricular anterior wall thickness at 10 mg/kg, ip administered once daily for 4 weeks measured post-last dose by echocardiography (reference value: 2.48 +/- 0.42 mm); assay type: functional
Rattus norvegicus [11] = test: Antifibrotic activity in abdominal aortic constriction Sprague-Dawley rat model of cardiac fibrosis assessed as systolic left ventricular anterior wall thickness at 10 mg/kg, ip administered once daily for 4 weeks measured post-last dose by echocardiography (reference value: 3.92 +/- 0.42 mm); assay type: functional
Rattus norvegicus [12] = test: Antifibrotic activity in abdominal aortic constriction Sprague-Dawley rat model of cardiac fibrosis assessed as diastolic left ventricular internal diameter at 10 mg/kg, ip administered once daily for 4 weeks measured post-last dose by echocardiography (reference value: 7.60 +/- 0.63 mm); assay type: functional
Rattus norvegicus [13] = test: Antifibrotic activity in abdominal aortic constriction Sprague-Dawley rat model of cardiac fibrosis assessed as systolic left ventricular internal diameter at 10 mg/kg, ip administered once daily for 4 weeks measured post-last dose by echocardiography (reference value: 3.99 +/- 0.41 mm); assay type: functional
Rattus norvegicus [14] = test: Antifibrotic activity in abdominal aortic constriction Sprague-Dawley rat model of cardiac fibrosis assessed as diastolic left ventricular posterior wall thickness at 10 mg/kg, ip administered once daily for 4 weeks measured post-last dose by echocardiography (reference value: 2.33 +/- 0.31 mm); assay type: functional
Rattus norvegicus [15] = test: Antifibrotic activity in abdominal aortic constriction Sprague-Dawley rat model of cardiac fibrosis assessed as systolic left ventricular posterior wall thickness at 10 mg/kg, ip administered once daily for 4 weeks measured post-last dose by echocardiography (reference value: 3.62 +/- 0.26 mm); assay type: functional
Rattus norvegicus [16] = test: Antifibrotic activity in abdominal aortic constriction Sprague-Dawley rat model of cardiac fibrosis assessed as ejection fraction at 10 mg/kg, ip administered once daily for 4 weeks measured post-last dose by echocardiography (reference value: 79.59 +/- 3.13%); assay type: functional
Rattus norvegicus [17] = test: Antifibrotic activity in abdominal aortic constriction Sprague-Dawley rat model of cardiac fibrosis assessed as fractional shortening at 10 mg/kg, ip administered once daily for 4 weeks measured post-last dose by echocardiography (reference value: 48.17 +/- 4.69%); assay type: functional

C=C(C)[C@@H]1C/C=C(\C)[C@H](OC(=O)c2ccc(C(F)(F)F)cc2)CCC2=C[C@@H]1OC2=O
fibronectin reduction (active/not active) [1]: Active

C=C(C)[C@@H]1C[C@@H](O)/C(C)=C/CCC2=C[C@@H]1OC2=O
fibronectin reduction (active/not active) [1]: Active
fibronectin reduction verdict (active/not active) [2]: Active

C=C(C)[C@@H]1C[C@@H](OC(C)C)/C(C)=C/CCC2=C[C@@H]1OC2=O
fibronectin reduction (active/not active) [1]: inactive
fibronectin reduction verdict (active/not active) [2]: inactive

C=C(C)[C@@H]1C/C=C(\C)[C@H](N=[N+]=[N-])CCC2=C[C@@H]1OC2=O
fibronectin reduction (active/not active) [1]: Active

C=C(C)[C@@H]1C/C=C(\C)[C@@H](O)CCC2=C[C@@H]1OC2=O
fibronectin reduction (active/not active) [1]: Active

C=C(C)[C@@H]1C[C@@H](N2CCOCC2)/C(C)=C/CCC2=C[C@@H]1OC2=O
fibronectin reduction (active/not active) [1]: inactive
fibronectin reduction verdict (active/not active) [2]: inactive

C=C(C)[C@@H]1C/C=C(\C)[C@H](O[N+](=O)[O-])CCC2=C[C@@H]1OC2=O
fibronectin reduction (active/not active) [1]: Active

C=C(C)[C@@H]1CC[C@]2(C)O[C@@H]2CCC2=C[C@@H]1OC2=O
fibronectin reduction (active/not active) [1]: Active

C=C(C)[C@@H]1C[C@@H](N2CCCC2)/C(C)=C/CCC2=C[C@@H]1OC2=O
fibronectin reduction (active/not active) [1]: inactive
fibronectin reduction verdict (active/not active) [2]: inactive

C=C(C)[C@@H]1C/C=C(\C)[C@H](F)CCC2=C[C@@H]1OC2=O
fibronectin reduction (active/not active) [1]: Active

C=C(C)[C@@H]1C/C=C(\C)[C@H](O)CCC2=C[C@@H]1OC2=O
fibronectin reduction (active/not active) [1]: Active

C=C(C)[C@@H]1C/C=C(\C)[C@H](OC(=O)c2ccc([N+](=O)[O-])cc2)CCC2=C[C@@H]1OC2=O
fibronectin reduction (active/not active) [1]: Active
fibronectin reduction verdict (active/not active) [2]: Active

C=C1CC[C@@H](C(=C)C)[C@@H]2C=C(CC[C@H]1F)C(=O)O2
fibronectin reduction (active/not active) [1]: Active

C=C(C)[C@@H]1C/C=C(C)/C(=N\OC(=O)c2ccco2)CCC2=C[C@@H]1OC2=O
fibronectin reduction (active/not active) [1]: inactive
fibronectin reduction verdict (active/not active) [2]: inactive

C=C(C)[C@@H]1CC/C(C)=C/CC[C@@H](C(=O)OC)CC1=O
fibronectin reduction (active/not active) [1]: inactive
fibronectin reduction verdict (active/not active) [2]: inactive

COC(=O)C1=C(C)NC(C)=C(C(=O)OC)C1c1ccccc1[N+](=O)[O-] [NIFEDIPINE]
inhibition [3]: Active
inhibition [4]: Active
inhibition [5]: Active
inhibition [6]: Active
Activity (Rattus norvegicus [7]): Active
Activity (Rattus norvegicus [8]): Active
Activity (Rattus norvegicus [9]): Active
Activity (Rattus norvegicus [10]): 2.02 mm
Activity (Rattus norvegicus [11]): 3.23 mm
Activity (Rattus norvegicus [12]): 8.32 mm
Activity (Rattus norvegicus [13]): 4.69 mm
Activity (Rattus norvegicus [14]): 1.97 mm
Activity (Rattus norvegicus [15]): 3.19 mm
Activity (Rattus norvegicus [16]): 72.6%
Activity (Rattus norvegicus [17]): 42.79%
